Measurements: ChEMBL document CHEMBL1141128, “Structure-activity relationship study on a simple cationic peptide motif for cellular delivery of antisense peptide nucleic acid” (J Med Chem, 2005)
Non-standard residues stand in square brackets, D forms with d. Residues, ends and D or L forms follow the SMILES beside them. Lys(Me2) = CN(C)CCCC[C@H](N)C(=O)O; hLys = NCCCCC[C@H](N)C(=O)O; Nlys = NCCCCNCC(=O)O

Columns and labels:
CD40 mRNA [1] = test: […] CD40 expression in BCL1 cells treated with 1 uM peptide nucleic acid (PNA)conjugate; n=3; type: functional, cell-based; settings: Mus musculus
How it was run: (§1)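 Mouse BCL1 cells in DMEM with 10% FBS, given conjugate at 1, 3 or 10 μM by free uptake (no transfection agent) for 3 days. Cells trypsinised and stained 1 h with FITC anti-CD40 (HM40-3) or isotype control, then surface CD40 read by flow cytometry. Results are % untreated control, mean ± SD, n = 3.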

CD40 mRNA [2] = test: […] CD40 expression in BCL1 cells treated with 3 uM peptide nucleic acid (PNA)conjugate; n=3; type: functional, cell-based; settings: Mus musculus; how it was run: as §1
CD40 mRNA [3] = test: […] CD40 expression in BCL1 cells treated with 10 uM peptide nucleic acid (PNA)conjugate; n=3; type: functional, cell-based; settings: Mus musculus; how it was run: as §1
BCL1 [4] = test: Inhibitory concentration against BCL1 cell proliferation in WST-1 assay; Range 10-20; type: functional, Mus musculus
How it was run: (§2)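 BCL1 cells, 2000 per well, grown in DMEM with 10% FBS at 37 °C and 5% CO2. Exposed to conjugate for 3 days, then viable cells read by WST-1 absorbance at 450 nm. Value is the concentration at which absorbance fell below 50% of untreated control; triplicates.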

[5] = Half-life of the conjugate when treated with 25% murine serum for enzymatic stability; type: ADME; settings: mouse
How it was run: (§3)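 Conjugates at 20 μM in 10% FBS RPMI 1640 medium or 25% mouse serum (Hepes-stabilised, diluted in PBS, pH 7.1–7.4), incubated at 37 °C. Sampled to 168 h (FBS) or 48 h (serum); proteins precipitated with 10% DCA, PNA 6mer internal standard added. Analysed by C3 RP-HPLC at 60 °C; t1/2 from normalised full-length peak area versus time.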

[6] = Half-life of the conjugate when treated with 10% foetal bovine serum for enzymatic stability; type: ADME, Bos taurus; settings: cattle; how it was run: as §3
BCL1 [7] = test: Inhibitory concentration against BCL1 cell proliferation in WST-1 assay; type: functional, Mus musculus; how it was run: as §2
[8] = Half-life of the conjugate when treated with 25% murine serum for enzymatic stability; No data available; type: ADME; settings: mouse; how it was run: as §3

Row | half-life [5] [h] | half-life [6] [h] | T1/2 [8] | SMILES | UTC (CD40 mRNA [1]) [%] | UTC (CD40 mRNA [2]) [%] | UTC (CD40 mRNA [3]) [%] | IC50 (BCL1 [4]) [µM] | IC50 for cell proliferation (BCL1 [7]) [µM]
1 | > 48 | > 168 | – | NCCCC[C@H](NC(=O)CN(CCCCN)C(=O)CN(CCCCN)C(=O)CN(CCCCN)C(=O)CN(CCCCN)C(=O)CN(CCCCN)C(=O)CN(CCCCN)C(=O)CN(CCCCN)C(=O)CN(CCCCN)C(=O)CN)C(=O)O (H-G[Nlys][Nlys][Nlys][Nlys][Nlys][Nlys][Nlys][Nlys]K-OH) | 92 | 80 | 56 | 20 | –
2 | 22 | > 168 | – | CN(C)CCCC[C@H](NC(=O)[C@H](CCCCN)NC(=O)[C@H](CCCCN)NC(=O)[C@H](CCCCN(C)C)NC(=O)[C@H](CCCCN)NC(=O)[C@@H](N)CCCCN)C(=O)N[C@@H](CCCCN)C(=O)N[C@@H](CCCCN)C(=O)N[C@H](C=O)CCCCN (H-KK[Lys(Me2)]KK[Lys(Me2)]KKK-aldehyde) | 96 | 78 | 41 | – | 5
3 | 18 | > 168 | – | NCCCC[C@@H](C=O)NC(=O)[C@H](CCCCN)NC(=O)[C@H](CCCCN)NOC(=O)[C@H](CCCN)NC(=O)[C@H](CCCCN)NC(=O)[C@H](CCCCN)NOC(=O)[C@H](CCCN)NC(=O)[C@H](CCCCN)NC(=O)[C@@H](N)CCCCN | 94 | 65 | 34 | 20 | –
4 | 17 | > 168 | – | NCCCCC[C@H](NC(=O)[C@H](CCCCCN)NC(=O)[C@H](CCCCCN)NC(=O)[C@H](CCCCCN)NC(=O)[C@H](CCCCCN)NC(=O)[C@H](CCCCCN)NC(=O)[C@H](CCCCCN)NC(=O)[C@@H](N)CCCCCN)C(=O)N[C@H](C=O)CCCCN (H-[hLys][hLys][hLys][hLys][hLys][hLys][hLys][hLys]K-aldehyde) | 87 | 65 | 31 | – | 10
5 | – | > 168 | No data available | CN(C)CCCC[C@H](NC(=O)[C@H](CCCCN(C)C)NC(=O)[C@H](CCCCN)NC(=O)[C@H](CCCCN(C)C)NC(=O)[C@H](CCCCN(C)C)NC(=O)[C@H](CCCCN)NC(=O)[C@H](CCCCN(C)C)NC(=O)[C@@H](N)CCCCN(C)C)C(=O)N[C@H](C=O)CCCCN (H-[Lys(Me2)][Lys(Me2)]K[Lys(Me2)][Lys(Me2)]K[Lys(Me2)][Lys(Me2)]K-aldehyde) | 91 | 89 | 63 | – | >20
6 | – | 120 | – | NCCCCC[C@H](NC(=O)[C@H](CCCCCN)NC(=O)[C@H](CCCCN)NC(=O)[C@H](CCCCN)NC(=O)[C@H](CCCCN)NC(=O)[C@H](CCCCN)NC(=O)[C@H](CCCCCN)NC(=O)[C@@H](N)CCCCCN)C(=O)N[C@H](C=O)CCCCN (H-[hLys][hLys]KKKK[hLys][hLys]K-aldehyde) | 86 | 66 | 34 | – | >20
7 | 15 | > 168 | – | N=C(N)NCCCC[C@H](NC(=O)[C@H](CCCCNC(=N)N)NC(=O)[C@H](CCCCNC(=N)N)NC(=O)[C@H](CCCCNC(=N)N)NC(=O)[C@H](CCCCNC(=N)N)NC(=O)[C@H](CCCCNC(=N)N)NC(=O)[C@H](CCCCNC(=N)N)NC(=O)[C@@H](N)CCCCNC(=N)N)C(=O)N[C@H](C=O)CCCCN | 91 | 45 | 20 | – | 5
8 | 10 | > 168 | – | NCCCCC[C@H](NC(=O)[C@H](CCCCN)NC(=O)[C@H](CCCCN)NC(=O)[C@H](CCCCCN)NC(=O)[C@H](CCCCN)NC(=O)[C@@H](N)CCCCN)C(=O)N[C@@H](CCCCN)C(=O)N[C@@H](CCCCN)C(=O)N[C@H](C=O)CCCCN (H-KK[hLys]KK[hLys]KKK-aldehyde) | 76 | 61 | 31 | – | >20
9 | 44 | > 168 | – | NCCCC[C@@H](C=O)NC(=O)[C@H](Cc1c[nH]cn1)NC(=O)[C@H](Cc1c[nH]cn1)NC(=O)[C@H](Cc1c[nH]cn1)NC(=O)[C@H](Cc1c[nH]cn1)NC(=O)[C@H](Cc1c[nH]cn1)NC(=O)[C@H](Cc1c[nH]cn1)NC(=O)[C@H](Cc1c[nH]cn1)NC(=O)[C@@H](N)Cc1c[nH]cn1 (H-HHHHHHHHK-aldehyde) | 81 | 74 | 64 | – | >20
10 | 6 | > 168 | – | NCCCC[C@@H](C=O)NC(=O)[C@H](Cc1c[nH]cn1)NC(=O)[C@H](CCCCN)NC(=O)[C@H](Cc1c[nH]cn1)NC(=O)[C@H](CCCCN)NC(=O)[C@H](Cc1c[nH]cn1)NC(=O)[C@H](CCCCN)NC(=O)[C@H](Cc1c[nH]cn1)NC(=O)[C@@H](N)CCCCN (H-KHKHKHKHK-aldehyde) | 88 | 87 | 73 | – | >20
11 | – | – | – | NCCCC[C@@H](C=O)NOC(=O)C(CCCN)NOC(=O)C(CCCN)NC(=O)[C@H](CCCCN)NC(=O)[C@H](CCCCN)NC(=O)[C@H](CCCCN)NC(=O)[C@H](CCCCN)NOC(=O)C(CCCN)NOC(=O)C(N)CCCN (some centres undefined) | 97 | 69 | 52 | – | 5
12 | – | > 168 | No data available | NCCCC[C@@H](C=O)NOC(=O)[C@H](CCCN)NOC(=O)[C@H](CCCN)NC(=O)[C@H](CCCCN)NC(=O)[C@H](CCCCN)NC(=O)[C@H](CCCCN)NC(=O)[C@H](CCCCN)NOC(=O)[C@H](CCCN)NOC(=O)[C@@H](N)CCCN | – | – | – | – | –
13 | > 48 | > 168 | – | NCCCC[C@@H](C=O)NC(=O)[C@H](CCCCN)NC(=O)[C@@H](CCCCN)NC(=O)[C@H](CCCCN)NC(=O)[C@H](CCCCN)NC(=O)[C@@H](CCCCN)NC(=O)[C@H](CCCCN)NC(=O)[C@@H](N)CCCCN | 102 | 87 | 62 | 20 | –
14 | 6 | > 168 | – | NCCCC[C@@H](C=O)NC(=O)[C@H](CCCCN)NC(=O)[C@H](CCCCN)NC(=O)[C@H](Cc1c[nH]cn1)NC(=O)[C@H](CCCCN)NC(=O)[C@H](CCCCN)NC(=O)[C@H](Cc1c[nH]cn1)NC(=O)[C@H](CCCCN)NC(=O)[C@@H](N)CCCCN (H-KKHKKHKKK-aldehyde) | 86 | 73 | 52 | 20 | –
15 | 29 | > 168 | – | NCCCC[C@H](NC(=O)[C@H](CCCCN)NC(=O)[C@H](CCCCN)NC(=O)CN(CCCCN)C(=O)[C@H](CCCCN)NC(=O)[C@H](CCCCN)NC(=O)CN(CCCCN)C(=O)[C@H](CCCCN)NC(=O)[C@@H](N)CCCCN)C(=O)O (H-KK[Nlys]KK[Nlys]KKK-OH) | 104 | 88 | 60 | 20 | –
16 | > 48 | > 168 | – | CN(C)CCCC[C@H](NC(=O)[C@H](CCCCN(C)C)NC(=O)[C@H](CCCCN(C)C)NC(=O)[C@H](CCCCN(C)C)NC(=O)[C@H](CCCCN(C)C)NC(=O)[C@H](CCCCN(C)C)NC(=O)[C@H](CCCCN(C)C)NC(=O)[C@@H](N)CCCCN(C)C)C(=O)N[C@H](C=O)CCCCN (H-[Lys(Me2)][Lys(Me2)][Lys(Me2)][Lys(Me2)][Lys(Me2)][Lys(Me2)][Lys(Me2)][Lys(Me2)]K-aldehyde) | 94 | 89 | 71 | – | 10
